From ChEMBL document CHEMBL1255219, “Discovery of a β-d-2'-deoxy-2'-α-fluoro-2'-β-C-methyluridine nucleotide prodrug (PSI-7977) for the treatment of hepatitis C virus” (J Med Chem, 2010)

Legend:
[1] = system: Hepatitis C virus; assay: Antiviral activity against HCV infected in human clone A cells assessed as inhibition of cellular rRNA replication at 50 uM; format: functional, Hepacivirus hominis
[2] = system: Hepatitis C virus; assay: Antiviral activity against HCV infected in human clone A cells; format: functional, Hepacivirus hominis
Procedure, shortened: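 Clone A replicon cells seeded at 1500 cells/well. Compounds serially diluted in G418-free culture medium and added, then incubated 4 days at 37 °C in 5% CO2. HCV RNA quantified by real-time RT-PCR as ΔCt relative to the mean no-drug control.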

| Structure (SMILES) | inhibition at 50 µM [1] | EC90 ([2]; Hepatitis C virus) | EC90 [2] |
| --- | --- | --- | --- |
| CCCCCOC(=O)[C@H](C)NP(=O)(OC[C@H]1O[C@@H](n2ccc(=O)[nH]c2=O)[C@](C)(F)[C@@H]1O)Oc1ccccc1 (stereo partly specified) | 92% | > 50000 nM | – |
| COC(=O)[C@H](C)NP(=O)(OC[C@H]1O[C@@H](n2ccc(=O)[nH]c2=O)[C@](C)(F)[C@@H]1O)Oc1cccc2ccccc12 (stereo partly specified) | 95.4% | 90 nM | – |
| CC[C@H](NP(=O)(OC[C@H]1O[C@@H](n2ccc(=O)[nH]c2=O)[C@](C)(F)[C@@H]1O)Oc1ccccc1)C(=O)OC (stereo partly specified) | 0% | 1610 nM | – |
| COC(=O)[C@H](C)NP(=O)(OC[C@H]1O[C@@H](n2ccc(=O)[nH]c2=O)[C@](C)(F)[C@@H]1O)Oc1ccc(Br)cc1 (stereo partly specified) | 30.8% | 2110 nM | – |
| C[C@H](NP(=O)(OC[C@H]1O[C@@H](n2ccc(=O)[nH]c2=O)[C@](C)(F)[C@@H]1O)Oc1ccccc1)C(=O)OCCF (stereo partly specified) | 43.8% | 1720 nM | – |
| COC(=O)[C@H](C)NP(=O)(OC[C@H]1O[C@@H](n2ccc(=O)[nH]c2=O)[C@](C)(F)[C@@H]1O)Oc1ccc(Cl)c(Cl)c1 (stereo partly specified) | 63.7% | 450 nM | – |
| CCOC(=O)[C@H](C)NP(=O)(OC[C@H]1O[C@@H](n2ccc(=O)[nH]c2=O)[C@](C)(F)[C@@H]1O)Oc1ccc(Br)cc1 (stereo partly specified) | 80.5% | 360 nM | – |
| COC(=O)C(C)(C)NP(=O)(OC[C@H]1O[C@@H](n2ccc(=O)[nH]c2=O)[C@](C)(F)[C@@H]1O)Oc1ccc(F)cc1 (stereo partly specified) | 0% | 2200 nM | – |
| CCOP(=O)(N[C@@H](C)C(=O)OC)OC[C@H]1O[C@@H](n2ccc(=O)[nH]c2=O)[C@](C)(F)[C@@H]1O (stereo partly specified) | 16.8% | > 50000 nM | – |
| COC(=O)[C@@H](NP(=O)(OC[C@H]1O[C@@H](n2ccc(=O)[nH]c2=O)[C@](C)(F)[C@@H]1O)Oc1ccccc1)C(C)C (stereo partly specified) | 0% | > 50000 nM | – |
| C[C@H](NP(=O)(OC[C@H]1O[C@@H](n2ccc(=O)[nH]c2=O)[C@](C)(F)[C@@H]1O)Oc1ccccc1)C(=O)OCc1ccc(F)cc1 (stereo partly specified) | 0% | 240 nM | – |
| C[C@H](NP(=O)(OC[C@H]1O[C@@H](n2ccc(=O)[nH]c2=O)[C@](C)(F)[C@@H]1O)Oc1ccccc1)C(=O)OCC(F)F (stereo partly specified) | 38.3% | 6800 nM | – |
| COC(=O)[C@H](Cc1ccccc1)NP(=O)(OC[C@H]1O[C@@H](n2ccc(=O)[nH]c2=O)[C@](C)(F)[C@@H]1O)Oc1ccccc1 (stereo partly specified) | 20.6% | 57600 nM | – |
| COC(=O)[C@H](CC(C)C)NP(=O)(OC[C@H]1O[C@@H](n2ccc(=O)[nH]c2=O)[C@](C)(F)[C@@H]1O)Oc1ccccc1 (stereo partly specified) | 0% | 5400 nM | – |
| C[C@H](NP(=O)(OC[C@H]1O[C@@H](n2ccc(=O)[nH]c2=O)[C@](C)(F)[C@@H]1O)Oc1ccc(Br)cc1)C(=O)OC1CCCCC1 (stereo partly specified) | 91.5% | 39 nM | – |
| COC(=O)[C@H](C)NP(=O)(OC[C@H]1O[C@@H](n2ccc(=O)[nH]c2=O)[C@](C)(F)[C@@H]1O)Oc1ccc(Cl)cc1 (stereo partly specified) | 62.8% | 580 nM | – |
| COC(=O)[C@H](C)NP(=O)(OC[C@H]1O[C@@H](n2ccc(=O)[nH]c2=O)[C@](C)(F)[C@@H]1O)Oc1ccc(F)cc1 (stereo partly specified) | 16.8% | 690 nM | – |
| C[C@H](NP(=O)(OC[C@H]1O[C@@H](n2ccc(=O)[nH]c2=O)[C@](C)(F)[C@@H]1O)Oc1ccccc1)C(=O)OCc1ccccc1 (stereo partly specified) | 74.3% | 130 nM | – |
| CC(C)C(=O)OC[C@H]1O[C@@H](n2ccc(N)nc2=O)[C@](C)(F)[C@@H]1OC(=O)C(C)C [MERICITABINE] | 0% | 3900 nM | – |
| C[C@H](NP(=O)(OC[C@H]1O[C@@H](n2ccc(=O)[nH]c2=O)[C@](C)(F)[C@@H]1O)Oc1ccc(Cl)cc1)C(=O)OC1CCCCC1 (stereo partly specified) | 66.9% | 54 nM | – |
| CC(C)OC(=O)C(C)N[P@](=O)(OC[C@H]1O[C@@H](n2ccc(=O)[nH]c2=O)[C@](C)(F)[C@@H]1O)Oc1ccccc1 (single isomer, unassigned) [SOFOSBUVIR] | – | – | > 50000 nM |
